CHRM5 PAM – human M5 muscarinic receptor positive allosteric modulators, primary screen, CHO-K1 cells, Fluo-8 calcium fluorescence. 0.3% of 360,000 active. CHO-K1 hM5, ACh EC20 PAM; 0% = ACh EC20, 100% = ACh EC100. activation, % at 3 µM. AID 624038, 2012;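 active = activation above the run cutoff, the mean activation of all test compounds plus 3 SD, cut at about 18% in these data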
Target sequence (P08912 whole entry, looked up): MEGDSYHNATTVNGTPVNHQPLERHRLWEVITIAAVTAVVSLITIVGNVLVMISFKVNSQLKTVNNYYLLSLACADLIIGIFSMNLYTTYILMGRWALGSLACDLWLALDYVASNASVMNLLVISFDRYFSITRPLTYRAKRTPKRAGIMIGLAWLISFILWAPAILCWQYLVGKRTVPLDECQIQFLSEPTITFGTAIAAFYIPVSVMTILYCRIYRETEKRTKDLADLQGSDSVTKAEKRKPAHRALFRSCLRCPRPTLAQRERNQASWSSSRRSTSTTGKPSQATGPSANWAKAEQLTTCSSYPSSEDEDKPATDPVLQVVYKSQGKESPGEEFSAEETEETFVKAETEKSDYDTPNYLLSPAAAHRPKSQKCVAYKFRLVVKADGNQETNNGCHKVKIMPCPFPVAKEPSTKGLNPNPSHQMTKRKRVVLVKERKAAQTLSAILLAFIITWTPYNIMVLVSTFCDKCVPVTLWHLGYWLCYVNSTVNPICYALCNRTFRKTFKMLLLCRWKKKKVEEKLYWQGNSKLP
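Replicates: One well per compound, no replicates | System: Human M5 receptor in CHO-K1 cells | Benchmarks: Low control EC20 acetylcholine (0%), high control EC100 acetylcholine (100%) | Probe or stimulus: Acetylcholine, EC20 level | Times: Fluo-8 loading 80 min at 37 °C plus 30 min room temperature | Signal: Intracellular calcium via Fluo-8 fluorescence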
CHRM4 PAM – human M4 muscarinic receptor positive allosteric modulators, primary screen, CHO-K1 cells, Fluo-8 calcium fluorescence | CHO-K1 hM4/Gqi5, ACh EC20; 0% = ACh EC20, 100% = maximal ACh | activation, % at 3 µM | 0.4% of 360,000 active | AID 624126, 2012;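 active = activation above its plate's cutoff, the mean activation of sample wells plus 3 SD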
M4 ag – human M4 muscarinic receptor agonists, primary screen, CHO-K1 cells, Fluo-8 calcium fluorescence; activation, % at 3 µM; CHO-K1 hM4/Gqi5; vehicle 0%, full acetylcholine response 100%; Muscarinic acetylcholine receptor M4 (Homo sapiens), P08173; 0.14% of 360,000 active;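 active = activation above the run mean over all test wells plus 3 SD, cut at about 32% in these data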;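 also: peak over basal fluorescence ratio per well then scaled between controls; 0% = DMSO wells and 100% = acetylcholine at EC100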
CHRM5 antagonist – human M5 muscarinic receptor antagonists, primary screen, CHO cells, Fluo-8 calcium fluorescence; Muscarinic acetylcholine receptor M5 (Homo sapiens), P08912; CHO-hM5 cells, ACh EC80; inhibition, % at 3 µM; 0.59% of 360,000 active;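 active = inhibition above a per-plate cutoff, the mean of that plate's test compounds plus 3 SD, cut at about 27% in these data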;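 also: 0% = acetylcholine EC80 with DMSO and 100% = DMSO without agonist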
CHRM4 antagonist – human M4 muscarinic receptor antagonists, primary screen, CHO cells, Fluo-8 calcium fluorescence. inhibition, % at 3 µM. Muscarinic acetylcholine receptor M4 (Homo sapiens), P08173. CHO-hM4 cells, ACh EC80. 0.73% of 360,000 active;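 active = inhibition above its plate's cutoff, the mean inhibition of sample wells plus 3 SD, cut at about 27% in these data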;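 also: 0% = acetylcholine EC80 with DMSO and 100% = DMSO without agonist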
CHRM5 agonist – human M5 muscarinic receptor agonists, primary screen, CHO-K1 cells, Fluo-8 calcium fluorescence; Muscarinic acetylcholine receptor M5 (Homo sapiens), P08912; CHO-K1 hM5 cells; 0% DMSO wells, 100% maximal acetylcholine response; 0.19% of 360,000 active; activation, % at 3 µM;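 active = activation above the run's mean over test compounds plus 3 SD, cut at about 23% in these data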;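 also: signal is peak over basal fluorescence ratio across the kinetic read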
Active calls of the source: *. Hits are enriched below; roughly 1.8% of the tested compounds scored in any of these assays.

SMILES | CHRM5 PAM | CHRM4 PAM | M4 ag | CHRM5 antagonist | CHRM4 antagonist | CHRM5 agonist
O=[N+]([O-])c1ccc(S(=O)Cc2ccccc2)c([N+](=O)[O-])c1 (centres undefined) | -11.1 | -9.6 | 5.7 | 21.1 | 76.8* | 6.5
FC(F)Sc1ccc(NC(=S)NCC2CCCCC2)cc1 | -17.1 | -24.2 | 6.9 | 39.8* | 12.2 | 1.3
O=c1c2ccccc2n2c(-c3cccc(Cl)c3)nnc2n1Cc1ccccc1 | -3.1 | 7.8 | 3.0 | -2.3 | -6.2 | 0.9
COCCNC(=O)CN(C(=O)c1ccc(N2CCCC2)nc1)c1ccccc1 | 0.8 | -3.6 | 1.4 | 6.5 | -0.3 | 3.5
Cc1ccc(S(=O)(=O)NNC(=O)CC#N)cc1 | 21.2* | 14.8 | 1.0 | -14.5 | -6.4 | 0.3
CC(=O)N(Cc1ccccc1C)c1cccc(C)c1C | 8.1 | 12.7 | -0.5 | 5.5 | -8.1 | -6.7
Cc1sc2nc(CSCC(=O)Nc3ccccc3C#N)[nH]c(=O)c2c1C | 3.3 | 37.9* | 1.1 | -0.7 | -6.0 | 1.2
Cc1ccc(S(=O)(=O)n2ccc3c2CCCC3=O)cc1 | -20.9 | -17.2 | 1.9 | 37.4* | 27.3* | -8.7
Cc1ccnc2nc(C(=O)OCC(=O)NC3CCCC(C)C3C)nn12 (centres undefined) | -3.8 | 20.9* | 1.6 | 4.9 | -9.1 | 1.1
CCN(CC)C(=O)CSc1nnc(-c2ccccn2)n1-c1ccccc1OC | 11.1 | 19.6 | 1.8 | -13.6 | 30.6* | 1.6
O=S(=O)(c1ccccc1)N1CCN(c2ccccc2)CC1 | 1.8 | -0.9 | 0.8 | -9.8 | -9.8 | 0.0
O=C1/C(=C\c2cccc(O)c2O)SC(=S)N1Cc1ccccc1 | 1.4 | 1.1 | 0.5 | 1.0 | 7.8 | 2.5
CCOC(=O)c1sc(NC(=O)C2CC(=O)N(c3ccc4c(c3)OCCO4)C2)nc1C (centres undefined) | -4.7 | 2.5 | 3.8 | 5.4 | 4.8 | -2.8
COc1ccc(CN2CCN(C(=O)CC(C)C)CC2)c2ccccc12 | 41.8* | 2.5 | 1.2 | -6.1 | -5.9 | -3.7
Cc1cc(C)n(-c2nnc(C)n2/N=C/c2cc(Br)ccc2OCc2ccccc2)n1 | -6.4 | -11.0 | 0.9 | 3.8 | 26.4* | -8.2
O=C(NC1CC2CCCC(C1)N2C(=O)Nc1ccccc1)C1CC1 (centres undefined) | 1.4 | 2.8 | 0.6 | 8.0 | -5.5 | -3.0
Cc1nc(-c2cc(-c3ccc(Cl)cc3)no2)cs1 | 3.7 | 1.4 | 0.7 | 2.2 | 0.2 | -0.2
Cc1ccc(C2=NNC(c3ccc(Cl)cc3)=Nc3ccccc32)o1 | 2.9 | 25.3* | 0.2 | -6.3 | 8.8 | -3.8
O=C(Nc1ccc(Cl)c([N+](=O)[O-])c1)C(Sc1ccccc1)c1ccccc1 (centres undefined) | -19.2 | -28.0 | 7.0 | 29.7* | 26.0 | -0.2
Cc1ccc([C@H]2C[C@@H](O)[C@H](n3cc(C4CC4)nn3)CN2Cc2cccs2)cc1 | 0.1 | 16.8* | -0.3 | -8.8 | -28.5 | -1.7
COc1ccc(C(=O)OC(C)C(=O)NC2CCCc3ccccc32)cc1OC (centres undefined) | 3.3 | 13.2 | 1.4 | 10.9 | 0.0 | 0.0
COc1ccc(NC(=O)c2ccco2)cc1N | 20.1* | 5.0 | 2.8 | -1.9 | -8.6 | -1.7
COc1ccc(CC(=O)Nc2cc(C)ccn2)cc1 | -0.1 | -0.5 | -0.1 | -0.5 | 9.7 | 0.7
CCOc1ccc(-c2cc(C(=O)OC)nc3c2c(=O)n(C)c(=O)n3C)cc1 | -1.6 | -2.9 | 0.2 | 0.6 | -2.5 | -0.6
COc1ccc(CN(CCC(c2ccccc2)c2ccco2)C(=O)c2ccco2)cc1 (centres undefined) | -11.2 | -9.1 | 4.4 | 13.3 | 7.3 | -2.0
SMILES | CHRM5 PAM | CHRM4 PAM | M4 ag | CHRM5 antagonist | CHRM4 antagonist | CHRM5 agonist
O=C1c2ccccc2NC(c2ccccc2O)N1c1ccc(F)cc1 (centres undefined) | -6.2 | -3.9 | 0.6 | 4.0 | -3.9 | -5.6
O=[N+]([O-])c1cc(C(F)(F)F)cc([N+](=O)[O-])c1NCCNC(=S)Nc1ccc(Cl)c(Cl)c1 | -24.8 | -11.4 | 14.5 | 35.5* | 30.7* | 10.1
Cc1ccc(-c2nnc(CSc3nnc(C)s3)o2)cc1 | 19.4* | 4.7 | 0.5 | 7.6 | -12.5 | -2.4
O=C(Nc1ccc(N2CCN(C(=O)c3ccco3)CC2)c(Cl)c1)c1cc2ccccc2o1 | -23.0 | -16.2 | 18.3 | 30.5* | 51.2* | 1.8
O=C(O)c1cncc(C#CCC2CCCCC2)c1 | 7.4 | 5.8 | 1.0 | -0.9 | -3.3 | 1.5
Fc1ccccc1N1CCN(C(c2ccnc3ccccc23)c2nnnn2-c2ccc3c(c2)OCCO3)CC1 (centres undefined) | -9.6 | -4.9 | -0.7 | -4.3 | -3.1 | -3.1
CCC1Nc2ncnc(N3CCOCC3)c2N(Cc2ccc(Cl)cc2)C1=O (centres undefined) | -2.6 | 24.1* | 2.3 | 14.3 | 9.1 | -1.6
O=C(Nc1cnn(Cc2ccc(Cl)cc2Cl)c1)c1cc(-c2cccs2)on1 | 3.0 | 30.7* | 0.5 | -3.3 | 5.3 | 4.5
Cc1cccc(NC(=O)C2CCCN(S(=O)(=O)c3cccs3)C2)c1C (centres undefined) | -3.8 | -3.0 | 2.3 | 0.3 | -14.8 | -0.6
CCN(CC)C(=O)C1=C(C)N(CCCN2CCCC2=O)C(=O)C(CC(=O)NCCN2CCOCC2)C1 (centres undefined) | -3.4 | -3.9 | 0.8 | -2.5 | 3.2 | 2.1
COc1ccccc1-c1sc2cc3c(cc2c1-c1ccc(OCCN2CCCCC2)cc1)OCO3 | -12.3 | 0.1 | 6.8 | 6.8 | 34.8* | -5.5
COc1ccc(S(=O)(=O)N2CCOC2CNC(=O)C(=O)NCCCN2CCOCC2)cc1C (centres undefined) | -2.7 | -4.1 | 3.1 | 9.2 | 9.1 | -2.5
O=C(NCc1ccccc1F)C1CCCN1C(=O)Nc1ccc(Cl)cc1 (centres undefined) | -4.4 | 0.4 | 0.6 | 15.8 | 3.0 | -2.7
CC(=O)N1N=C(c2ccc(C)cc2)OC1c1ccc(Br)cc1 (centres undefined) | 3.1 | -6.0 | -0.8 | -24.3 | -1.3 | 1.6

Screening results (PubChem BioAssay)
